Published values gathered from unrelated publications.
Protocols differ between the studies behind these lines.

COc1cccc2c1C(=O)c1c(O)c3c(c(O)c1C2=O)C[C@@](O)(C(=O)CO)C[C@@H]3O[C@H]1C[C@H](N)[C@H](O)[C@H](C)O1
IC50 (NCI-H1299; cell growth or viability, MTT; 72 h): 0.77 µM

C#CCOc1ccc(/C=C/c2cc(OC)cc(OC)c2-c2cnnn2C(=O)NCCC)cc1
IC50 (RAW264.7; NO release, inhibitor, Griess; 24 h, LPS-stimulated): 0.7 µM

COc1cc2c3c(n(CCCN4CCOCC4)c(=O)c2cc1OC)-c1nc2c(cc1C3=O)OCO2
IC50 (HL-60; cell growth or viability, MTS; 72 h): > 2 µM

CC#CCOc1ccc(/C=C/c2cc(OC)cc(OC)c2-c2cnnn2C(=O)NCCc2ccccc2)cc1
IC50 (RAW264.7; NO release, inhibitor, Griess; 24 h, LPS-stimulated): 6.1 µM

COc1cc2c(NC3CCN(CCCC(=O)NCCCCCCCCCCCC(=O)N[C@H](C(=O)N4C[C@H](O)C[C@H]4C(=O)NCc4ccc(-c5scnc5C)cc4)C(C)(C)C)CC3)nc(N3CCC(F)(F)CC3)nc2cc1OCCCN1CCCC1
IC50 (NCI-H1299; cell growth or viability, CCK-8; 8 days): 5 µM

COc1cc(NC(=O)c2ccc(C#N)cc2)ccc1S(N)(=O)=O
IC50 (RAW264.7; cell growth or viability, MTT; 48 h): > 100 µM

CC(C)c1ccccc1[C@@H]1CCCN1C1CC2(CCN(c3ccc(C(=O)NS(=O)(=O)c4ccc(NC[C@H]5CC[C@](C)(O)CC5)c([N+](=O)[O-])c4)c(Oc4cnc5[nH]ccc5c4)c3)CC2)C1
IC50 (HL-60; cell growth or viability, ATP luminescence; 48 h): 0.381 µM

COc1cc(NC(=O)c2cccc(C)c2)ccc1S(N)(=O)=O
IC50 (RAW264.7; cell growth or viability, MTT; 48 h): > 100 µM

COc1ccc(NC(=O)C2=C(C)NC(C)=C(C(=O)Nc3cc(OC)c(Cl)cc3OC)C2c2cccc(Cl)c2)c(OC)c1 (centres unmarked)
IC50 (Vero; cell growth or viability, MTT): 49.6 µM

C=C(F)C(=O)N1CCN(c2nc(OC[C@@H]3CCCN3C)nc3c2CCN(c2cccc4cccc(Cl)c24)C3)C[C@@H]1CC#N
IC50 (Lu-65; cell growth or viability, ATP luminescence; 3D culture): 0.00188 µM

COc1ccc(NC(=O)C2=C(C)NC(C)=C(C(=O)Nc3ccc(OC)cc3OC)C2c2cccc(Cl)c2)c(OC)c1
IC50 (Vero; cell growth or viability, MTT): 67.5 µM

CC1(C)CCC(CN2CCN(c3ccc(C(=O)NS(=O)(=O)c4ccc(NCC5CCOCC5)c([N+](=O)[O-])c4)c(Oc4cnc5[nH]ccc5c4)c3)CC2)=C(c2ccc(Cl)cc2)C1
IC50 (Maver1; cell growth or viability, ATP luminescence; 48 h): 0.0065 µM

Cc1ccc(-c2cc(C(F)(F)F)nn2-c2ccc(S(N)(=O)=O)cc2)cc1
IC50 (RAW264.7; NO release, inhibitor, Griess; 24 h, LPS-stimulated): > 20 µM

COc1ccc(NC(=O)C2=C(C)NC(C)=C(C(=O)Nc3ccc(OC)cc3OC)C2c2ccc(O)cc2)c(OC)c1
IC50 (Vero; cell growth or viability, MTT): 70.3 µM

COc1cc2c3c(n(CCCNC(C)C)c(=O)c2cc1OC)-c1nc2c(cc1C3=O)OCO2
IC50 (HL-60; cell growth or viability, MTS; 72 h): 0.328 µM

CCCOc1ccc(/C=C/c2cc(OC)cc(OC)c2-c2cnnn2C(=O)NCCc2ccccc2)cc1
IC50 (RAW264.7; NO release, inhibitor, Griess; 24 h, LPS-stimulated): 10.6 µM

COc1cc(NC(=O)c2ccco2)ccc1S(N)(=O)=O
IC50 (RAW264.7; cell growth or viability, MTT; 48 h): > 100 µM
